Results on 7 compounds are retold here after ChEMBL document CHEMBL3526138, “Excretion and metabolism of milnacipran in humans after oral administration of milnacipran hydrochloride” (Drug Metab Dispos, 2012).

The nature of series [1]: Drug excretion in human urine treated with [14C]-labeled milnacipran hydrochloride at 100 mg, po after 0 to 96 hrs by HPLC analysis. It is filed as ADME, organism-based. The note with it: in vivo.
Series [2] concerns Plasma. Put plainly: Plasma concentration in human treated with [14C]-labeled milnacipran hydrochloride at 100 mg, po measured at 0.5 hrs by HPLC analysis. In kind it is ADME, organism-based. Conditions: in vivo. In a few lines:
(§1)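 Single oral 100 mg [14C] milnacipran hydrochloride in healthy men; blood taken into chilled K3EDTA tubes, plasma spun at ≥2,500 g for 10 min at 4°C and stored at -80°C. Pooled timepoint plasma was extracted and run on phenyl-hexyl HPLC, with 0.5-min fractions counted by LSC. Peak concentration = % of chromatogram radioactivity × pool radioactivity (ng equivalent of milnacipran/mL).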

The test system of series [3] is Plasma. The experiment in a line: Plasma concentration in human treated with [14C]-labeled milnacipran hydrochloride at 100 mg, po measured at 1 hr by HPLC analysis. In kind it is ADME, organism-based. The note with it: in vivo. In a few lines: as §1
Series [4] has as its system Plasma. The experiment in a line: Plasma concentration in human treated with [14C]-labeled milnacipran hydrochloride at 100 mg, po measured at 1.5 hrs by HPLC analysis. It is filed as ADME, organism-based. The note with it: in vivo. In a few lines:
as §1

The test system of series [5] is Plasma. The experiment in a line: Plasma concentration in human treated with [14C]-labeled milnacipran hydrochloride at 100 mg, po measured at 2 hrs by HPLC analysis. In kind it is ADME, organism-based. The note with it: in vivo. In a few lines:
as §1

In series [6] the test system is Plasma. The experiment in a line: Plasma concentration in human treated with [14C]-labeled milnacipran hydrochloride at 100 mg, po measured at 3 hrs by HPLC analysis. In kind it is ADME, organism-based. The note with it: in vivo. The method in brief:
as §1

Series [7] has as its system Plasma. Put plainly: Plasma concentration in human treated with [14C]-labeled milnacipran hydrochloride at 100 mg, po measured at 4 hrs by HPLC analysis. In kind it is ADME, organism-based. The note with it: in vivo. In a few lines:
as §1

For series [8], the system named is Plasma. The experiment in a line: Plasma concentration in human treated with [14C]-labeled milnacipran hydrochloride at 100 mg, po measured at 6 hrs by HPLC analysis. Conditions: in vivo. It is filed as ADME, organism-based. In a few lines: as §1
Series [9] concerns Plasma. Put plainly: Plasma concentration in human treated with [14C]-labeled milnacipran hydrochloride at 100 mg, po measured at 12 hrs by HPLC analysis. The note with it: in vivo. It is filed as ADME, organism-based. The method in brief: as §1
The nature of series [10]: Drug excretion in human urine treated with [14C]-labeled milnacipran hydrochloride at 100 mg, po up to 4 hrs by HPLC analysis. It is filed as ADME, organism-based. The note with it: in vivo. The method in brief: (§2)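 Healthy male subjects, single oral 100 mg [14C] milnacipran hydrochloride (1 μCi/mg) after breakfast; urine pooled by interval and kept at -80°C. Urine injected directly (200 µL) onto phenyl-hexyl HPLC, 35°C, gradient ammonium acetate pH 5/methanol at 1 mL/min, with radioactivity flow detection. Metabolite excretion = net peak radioactivity (% of chromatogram, background-subtracted) × urine radioactivity excreted (% of dose); four subjects without emesis, mean.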

A short description of series [11]: Drug excretion in human urine treated with [14C]-labeled milnacipran hydrochloride at 100 mg, po after 4 to 8 hrs by HPLC analysis. In kind it is ADME, organism-based. Conditions: in vivo. In a few lines: as §2
Series [12] is described as follows: Drug excretion in human urine treated with [14C]-labeled milnacipran hydrochloride at 100 mg, po after 8 to 12 hrs by HPLC analysis. The note with it: in vivo. It is filed as ADME, organism-based. In a few lines: as §2
The nature of series [13]: Drug excretion in human urine treated with [14C]-labeled milnacipran hydrochloride at 100 mg, po after 12 to 24 hrs by HPLC analysis. In kind it is ADME, organism-based. The note with it: in vivo. In a few lines: as §2
A short description of series [14]: Drug excretion in human urine treated with [14C]-labeled milnacipran hydrochloride at 100 mg, po after 24 to 48 hrs by HPLC analysis. In kind it is ADME, organism-based. Conditions: in vivo. The method in brief: as §2
A short description of series [15]: Drug excretion in human urine treated with [14C]-labeled milnacipran hydrochloride at 100 mg, po after 48 to 72 hrs by HPLC analysis. In kind it is ADME, organism-based. Conditions: in vivo. The method in brief: as §2
Series [16] is described as follows: Drug excretion in human urine treated with [14C]-labeled milnacipran hydrochloride at 100 mg, po after 72 to 96 hrs by HPLC analysis. In kind it is ADME, organism-based. Conditions: in vivo. In a few lines: as §2
Series [17] is described as follows: Retention time in human urine treated with [14C]-labeled milnacipran hydrochloride at 100 mg, po by HPLC analysis. It is filed as ADME, organism-based. Conditions: in vivo. In a few lines: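 Urine from subjects given oral 100 mg [14C] milnacipran hydrochloride was run on a Luna phenyl-hexyl column (250 x 4.6 mm) with guard column at 35°C. Elution used a gradient of ammonium acetate pH 5/water/methanol at 1 mL/min, with in-line radioactivity flow detection and UV at 220 nm.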

A short description of series [18]: Drug excretion in mouse urine at 100 mg/kg, po. In kind it is ADME, organism-based. Also noted: dose 100 mg/kg, route oral. The note with it: read-out: Drug excretion.
Series [19] can be described thus: Drug excretion in monkey urine at 60 mg/kg, po. In kind it is ADME, organism-based, Macaca mulatta. Also noted: dose 60 mg/kg, route oral. The note with it: rhesus monkey, read-out: Drug excretion.
A short description of series [20]: Drug excretion in rat urine at 100 mg/kg, po. In kind it is ADME, organism-based. Details: dose 100 mg/kg, route oral. Conditions: read-out: Drug excretion.
A short description of series [21]: Tmax in human. In kind it is ADME, organism-based. The note with it: in vivo.
Series [22] can be described thus: Half life in human plasma. It is filed as ADME, cell-free.
Series [23] can be described thus: Drug excretion in human urine. In kind it is ADME. Conditions: read-out: Drug excretion.
A short description of series [24]: Cmax in human at 100 mg, po by LC-MS/MS analysis. In kind it is ADME, organism-based. Details: dose 100 mg, route oral. The note with it: in vivo. In a few lines: (§3)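 Plasma from healthy males after single oral 100 mg [14C] milnacipran hydrochloride, sampled 0.5–120 h. Unchanged drug quantified by validated LC-MS/MS with [2H10] internal standard, C8 column isocratic formic acid/water/methanol; linear 5–2000 ng/mL, LLOQ 5 ng/mL in 25 µL plasma. Non-compartmental analysis; values below LLOQ set to zero; subjects without emesis.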

Series [25] is described as follows: AUC (0 to t) in human at 100 mg, po by LC-MS/MS analysis. It is filed as ADME, organism-based. The note with it: plasma. In a few lines:
as §3

Series [26] in a line: AUC (0 to infinity) in human at 100 mg, po by LC-MS/MS analysis. It is filed as ADME, organism-based. Details: dose 100 mg, time infinity, route oral. Conditions: plasma. The method in brief:
as §3

The nature of series [27]: Tmax in human at 100 mg, po by LC-MS/MS analysis. In kind it is ADME, organism-based. Conditions: in vivo. In a few lines:
as §3

Series [28] is described as follows: Half life in human at 100 mg, po by LC-MS/MS analysis. It is filed as ADME, organism-based. Conditions: in vivo. In a few lines:
as §3

Series [29] can be described thus: Drug excretion in human urine treated with [14C]-labeled milnacipran hydrochloride at 100 mg, po up to 96 hrs by LC-SRM analysis. It is filed as ADME, organism-based. Conditions: in vivo. The method in brief:
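0–96 h urine pool analysed by chiral LC-SRM on Chirobiotic V column, ammonium formate-methanol mobile phase, 1 mL/min, column 20°C. Enantiomer proportion from peak areas corrected by urine standard ratio, multiplied by milnacipran excreted in the pool (% of dose).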

As for `CCNC(=O)[C@@]1(c2ccccc2)CC1CN` (some centres not stated), the Drug excretion in series [1] is 7.73%; in series [10], 0.92%; in [11], 1.35%; in series [12], 1.26%; in series [13], 2.06%; in series [14], 1.36%. Also, the Drug excretion came to 0.73% in series [15] and 0.06% in series [16]. Further, the Cp in the series with Plasma [2] is given as less than 7.8 ng.Eq/ml; in the series on Plasma [3] it was less than 7.8 ng.Eq/ml; with Plasma [4] it was less than 7.8 ng.Eq/ml; in the series on Plasma [5] it was less than 7.8 ng.Eq/ml; in the series with Plasma [6], 24.6 ng.Eq/ml; with Plasma [7] it was 19.63 ng.Eq/ml. In addition, the Cp with Plasma [8] is reported as 23.46 ng.Eq/ml; in the series with Plasma [9], 13.67 ng.Eq/ml. Further, the Retention_time in series [17] came out at 11 min.

Consider `CCN(CC)C(=O)C1(c2ccccc2)CC1CNC(=O)O[C@@H]1O[C@H](C(=O)O)[C@@H](O)[C@H](O)[C@H]1O` (some centres not stated), for which the dose excreted turned out to be 1% in series [18], 1.6% in series [19] and 0.1% in series [20].

For `CCN(CC)C(=O)[C@]1(c2ccccc2)C[C@@H]1CNC(=O)O[C@@H]1O[C@H](C(=O)O)[C@@H](O)[C@H](O)[C@H]1O`, the Drug excretion is listed as 17.23% in series [1]; 6.26% in series [10]; 5.39% in [11]; 2.36% in [12]; 2.36% in series [13]; 0.76% in series [14]. In addition, the Drug excretion in series [15] is listed as 0.19%; in series [16] it was “Below limit of detection”. Moreover, the Cp with Plasma [2] was determined as 26.57 ng.Eq/ml; in the series on Plasma [3], 101.66 ng.Eq/ml; with Plasma [4] it was 161.3 ng.Eq/ml; in the series with Plasma [5], 190.14 ng.Eq/ml; with Plasma [6], 195.72 ng.Eq/ml; in the series on Plasma [7], 234.38 ng.Eq/ml. The Cp with Plasma [8] is given as 140.79 ng.Eq/ml; in the series on Plasma [9], 50.79 ng.Eq/ml. This compound also showed a Retention_time in series [17] of 22 min.

`CCN(CC)C(=O)[C@@]1(c2ccccc2)C[C@H]1CNC(=O)O[C@@H]1O[C@H](C(=O)O)[C@@H](O)[C@H](O)[C@H]1O`: the Drug excretion was found to be 2.14% in series [1]; 0.55% in [10]; 0.64% in [11]; 0.37% in series [12]; 0.58% in [13]; 0.28% in series [14]. For the same compound, the Drug excretion result in [15] and in series [16] was “Below limit of detection” each time. Also, the Cp in the series on Plasma [2] was less than 7.8 ng.Eq/ml; in the series on Plasma [3], less than 7.8 ng.Eq/ml; in the series on Plasma [4] it was less than 7.8 ng.Eq/ml; in the series with Plasma [5], less than 7.8 ng.Eq/ml; in the series with Plasma [6], 16.42 ng.Eq/ml; in the series with Plasma [7] it was 17.49 ng.Eq/ml. Moreover, the Cp in the series with Plasma [8] and in the series on Plasma [9] was less than 7.8 ng.Eq/ml throughout. The compound also showed a Retention_time in series [17] of 24 min.

In the case of `CCN(CC)C(=O)C1(c2ccccc2)CC1CN` (racemic) [MILNACIPRAN], the Drug excretion is 54.71% in series [1]; 15.54% in series [10]; 14.42% in series [11]; 7.17% in series [12]; 10.87% in series [13]; 5.45% in series [14]. Also, the Drug excretion in series [15] was determined as 1.47%; in series [16], 0.3%; in series [29], 54.7%. In addition, the Tmax in series [21] turned out to be 2 h; in series [27], 3.5 h. Further, the half-life is 8 h in series [22] and 8.9 h in series [28]. Besides, the dose excreted in series [23] stood at 50%. Moreover, the concentration in series [24] peaked (Cmax) at 240 ng/mL. This compound also yielded an exposure AUC(0-t) in series [25] of 2340 ng·h/mL. This compound also had an AUC(0-inf) in [26] of 2770 ng·h/mL. Moreover, the Cp turned out to be 33.92 ng.Eq/ml in the series with Plasma [2]; 83.17 ng.Eq/ml in the series on Plasma [3]; 156.73 ng.Eq/ml in the series with Plasma [4]; 178.93 ng.Eq/ml in the series with Plasma [5]; 208.01 ng.Eq/ml in the series with Plasma [6]; 214.21 ng.Eq/ml with Plasma [7]. Moreover, the Cp in the series on Plasma [8] is given as 186.82 ng.Eq/ml; with Plasma [9], 87.22 ng.Eq/ml. For the same compound, the Retention_time in series [17] was determined as 35 min.

Take `CCN(CC)C(=O)C1(c2ccccc2)CC1CN` (stereo in doubt) [MILNACIPRAN]: the Drug excretion in [29] is 23.5%.

In series [29], `CCN(CC)C(=O)[C@@]1(c2ccccc2)C[C@H]1CN` [LEVOMILNACIPRAN] displayed a Drug excretion of 31.2%.

As usually defined, the Tmax is the time at which the peak concentration occurs. For orientation: half-life means how long it takes for the measured level to halve. As a reminder, the Cmax is the highest concentration seen after dosing. As usually defined, the AUC(0-t) is exposure summed from dosing to a finite time, without extrapolation to infinity. What is called AUC(0-inf) is total exposure, with the tail of the curve extrapolated.
